Assay results collected from several papers.
Lines come from different studies, so protocols differ.
Cell line: HEK293
Effect on: cell growth or viability

Cc1ccc(Cn2cc(C(=O)NN)c(=O)c3cc(Oc4ccccc4)ccc32)cc1 — CC50 (resazurin; 48 h): > 20 µM
O=C(Nc1cccc(C(F)(F)F)c1)c1cccc(C(F)(F)F)c1 — CC50 (resazurin; 48 h): 15.6 µM
O=C1C=C2NCCc3c[nH]c(c32)C1=O — CC50 (MTT; 72 h): 50 µM
Cc1ccc(Cn2cc(C(=O)N/N=C/c3ccc([N+](=O)[O-])s3)c(=O)c3cc(Cl)c(Cl)cc32)cc1 — CC50 (resazurin; 48 h): > 20 µM
O=C(Nc1cccc([N+](=O)[O-])c1)c1cccc(C(F)(F)F)c1 — CC50 (resazurin; 48 h): > 20 µM
NC1=CC2=NCCc3c[nH]c(c32)C1=O — CC50 (MTT; 72 h): 0.1 µM
O=C(Nc1ccc(C(F)(F)F)cc1)c1cccc(C(F)(F)F)c1 — CC50 (resazurin; 48 h): 9.25 µM
COc1ccc2c(c1)c(=O)c(C(=O)NN)cn2Cc1ccccc1 — CC50 (resazurin; 48 h): > 20 µM
O=C(Nc1ccc(Br)nn1)c1cccc(F)c1 — CC50 (resazurin; 48 h): > 20 µM
COc1ccccc1C(=O)/C=C/c1cn(Cc2cn(-c3ccnc4cc(Cl)ccc34)nn2)c2ccccc12 — viability (MTT; 100 µM; 24 h): > 90%
Cc1ccc(Cn2cc(C(=O)N/N=C/c3ccc([N+](=O)[O-])o3)c(=O)c3cc([N+](=O)[O-])ccc32)cc1 — CC50 (resazurin; 48 h): > 20 µM
O=C1C(NCCc2ccc(O)cc2)=CC2=NCCc3c[nH]c1c32 — CC50 (MTT; 72 h): 3 µM
O=C(N/N=C/c1ccc([N+](=O)[O-])o1)c1cn(Cc2ccccc2)c2ccccc2c1=O — CC50 (resazurin; 48 h): > 20 µM
O=C1C(NCCc2c[nH]c3ccccc23)=CC2=NCCc3c[nH]c1c32 — CC50 (MTT; 72 h): 3.1 µM
CCCc1cc(=O)oc2cc(OCc3cc(=O)c(O)co3)ccc12 — viability (CCK-8; 12 µM; 24 h): 97.9%
